Measurements published in ChEMBL document CHEMBL3872225, “Synthesis, binding assays, cytotoxic activity and docking studies of benzimidazole and benzothiophene derivatives with selective affinity for the CB2 cannabinoid receptor” (Eur J Med Chem, 2016).

How the values were obtained:
Homo sapiens = organism: Homo sapiens; assay: Selectivity index, ratio of Ki for displacement of [3H]CP-55940 from human recombinant CB1 receptor to Ki for displacement of [3H]CP-55940 from human recombinant CB2 receptor
In short: (§1)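 Membranes from HEK-293 cells overexpressing human CB1 or CB2 incubated with increasing compound concentrations and 0.5 nM [3H]CP-55,940 at 30 °C for 1.5 h. […] Selectivity index is Ki CB1/Ki CB2.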

Cannabinoid receptor 2 [1] = molecular target: T1, Cannabinoid receptor 2 (Homo sapiens, UniProt P34972); assay: Displacement of [3H]CP-55940 from human recombinant CB2 receptor expressed in HEK293 cell membranes incubated for 1.5 hrs; in short: as §1
[2] = Cytotoxicity against human HeLa cells assessed as reduction in cell viability measured after 72 hrs by MTT assay; assay type: functional, cell-based
In short: (§2)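 Cells kept in RPMI 1640 with 5% FBS, penicillin/streptomycin, 37 °C, 5% CO2. Seeded at 10,000 cells/well, then exposed to compounds at 0.001–10 μM in 5% FBS-RPMI for 72 h at 37 °C. MTT added for 4 h, formazan dissolved overnight in 10% SDS/0.1 mM HCl, absorbance read at 570 nm. […] Etoposide as positive control.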

[3] = Cytotoxicity against resistant human HCT116 cells assessed as reduction in cell viability measured after 72 hrs by MTT assay; assay type: functional, cell-based; conditions: HCT-116, 72 h; in short: as §2
Cannabinoid receptor 1 = Cannabinoid receptor 1 (Homo sapiens, UniProt P21554); assay: Displacement of [3H]CP-55940 from human recombinant CB1 receptor expressed in HEK293 cell membranes incubated for 1.5 hrs; in short: as §1
[4] = Cytotoxicity against human HL60 cells assessed as reduction in cell viability measured after 72 hrs by MTT assay; assay type: functional, cell-based; conditions: HL-60, 72 h; in short: as §2
Cannabinoid receptor 2 [5] = molecular target: T1, Cannabinoid receptor 2; assay: Displacement of [3H]CP-55940 from human recombinant CB2 receptor expressed in HEK293 cell membranes at 1 uM incubated for 1.5 hrs relative to control
In short: (§3)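 Single-point screen on HEK-293 membranes overexpressing human CB1 or CB2. […] Compounds displacing more than 50% at 1 μM went on to full curves.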

[6] = Cytotoxicity against African green monkey Vero cells assessed as reduction in cell viability measured after 72 hrs by MTT assay; assay type: toxicity, cell-based; conditions: Chlorocebus sabaeus (African green monkey); in short: as §2
[7] = molecular target: Cannabinoid receptor 1 (CB1) (Homo sapiens, UniProt P21554); assay: Displacement of [3H]CP-55940 from human recombinant CB1 receptor expressed in HEK293 cell membranes at 1 uM incubated for 1.5 hrs relative to control; conditions: probe [3H]CP-55940; in short: as §3
[8] = Cytotoxicity against human H1975-1 cells assessed as reduction in cell viability measured after 72 hrs by MTT assay; assay type: functional, cell-based; in short: as §2

T1 sequence (P34972 whole entry): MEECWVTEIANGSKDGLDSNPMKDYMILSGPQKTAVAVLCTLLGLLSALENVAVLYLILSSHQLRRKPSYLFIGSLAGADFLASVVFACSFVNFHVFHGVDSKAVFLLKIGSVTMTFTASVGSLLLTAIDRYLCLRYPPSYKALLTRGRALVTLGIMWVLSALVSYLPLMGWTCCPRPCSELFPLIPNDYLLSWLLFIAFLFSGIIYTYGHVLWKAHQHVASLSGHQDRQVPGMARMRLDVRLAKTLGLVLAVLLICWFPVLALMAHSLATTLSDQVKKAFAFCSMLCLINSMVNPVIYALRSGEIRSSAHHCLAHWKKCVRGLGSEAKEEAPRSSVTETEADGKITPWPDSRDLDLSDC
Cannabinoid receptor 1, sequence (P21554 whole entry): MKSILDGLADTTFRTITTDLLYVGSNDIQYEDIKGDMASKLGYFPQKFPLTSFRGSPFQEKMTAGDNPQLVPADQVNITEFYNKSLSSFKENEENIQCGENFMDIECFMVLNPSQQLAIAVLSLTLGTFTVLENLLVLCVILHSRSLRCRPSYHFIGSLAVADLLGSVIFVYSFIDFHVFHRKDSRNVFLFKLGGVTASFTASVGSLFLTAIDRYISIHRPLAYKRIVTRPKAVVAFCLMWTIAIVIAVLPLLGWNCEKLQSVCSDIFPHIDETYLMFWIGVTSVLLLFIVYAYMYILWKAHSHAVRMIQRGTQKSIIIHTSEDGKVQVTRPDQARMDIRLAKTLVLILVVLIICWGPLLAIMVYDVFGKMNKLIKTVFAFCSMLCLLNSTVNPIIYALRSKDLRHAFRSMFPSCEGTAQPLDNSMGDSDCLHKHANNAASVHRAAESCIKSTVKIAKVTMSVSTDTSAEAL
Cannabinoid receptor 1 (CB1), sequence (P21554 whole entry): as above

Row | Structure (SMILES) | Ratio Ki (Homo sapiens) | IC50 (Cannabinoid receptor 2 [1]) [nM] | Ki (Cannabinoid receptor 2 [1]) [nM] | IC50 [2] [nM] | IC50 [3] [nM] | IC50 (Cannabinoid receptor 1) [nM] | Ki (Cannabinoid receptor 1) [nM] | IC50 [4] [nM] | inhibition (Cannabinoid receptor 2 [5]) [%] | IC50 at 72 h [6] [nM] | inhibition at 1.5 h, 1 µM [7] [%] | IC50 [8] [nM]
1 | CCCCCc1sc2ccccc2c1C(=O)c1cccc2ccccc12 | 1.7 | 1300 | 300 | > 10000 | > 10000 | 800 | 500 | 170 | > 50 | > 10000 | > 50 | > 10000
2 | CCCCc1nc2ccccc2n1C(=O)c1cccc2ccccc12 | 14.7 | 1700 | 400 | > 10000 | 560 | 9700 | 5900 | 105 | > 50 | 4100 | > 50 | > 10000
3 | COc1ccc(C(=O)n2c(C)nc3ccccc32)cc1 |  | > 10000 | > 10000 | > 10000 | 10 | > 10000 | > 10000 | 57 | > 50 | 1230 | > 50 | > 10000
4 | CCCc1sc2ccccc2c1C(=O)c1cccc2ccccc12 | 0.6 | 4300 | 1000 | > 10000 | > 10000 | 1000 | 600 | 130 | > 50 | > 10000 | > 50 | > 10000
5 | COc1ccc(Cn2c(-c3ccc(OC)cc3)nc3ccccc32)cc1 | > 14 | 2700 | 700 | 3060 | 1750 | > 10000 | > 10000 | 57 | > 50 | > 10000 | > 50 | > 10000
6 | COc1ccc(C(=O)c2c(-c3ccc(OC)cc3)sc3ccccc23)cc1 | 7 | 400 | 100 | > 10000 | > 10000 | 1100 | 700 | 76 | > 50 | > 10000 | > 50 | > 10000
7 | COc1cc([C@@H]2c3cc4c(cc3[C@@H](O[C@@H]3O[C@@H]5CO[C@@H](C)O[C@H]5[C@H](O)[C@H]3O)[C@H]3COC(=O)[C@H]23)OCO4)cc(OC)c1O [ETOPOSIDE] |  |  |  | 8200 | 2800 |  |  | 2100 |  | 1500 |  | 9500
8 | Cc1nc2ccccc2n1C(=O)c1cccc2ccccc12 |  | > 10000 | > 10000 | > 10000 | > 10000 | > 10000 | > 10000 | 93 | > 50 | > 10000 | > 50 | > 10000
9 | CCCc1nc2ccccc2n1C(=O)c1cccc2ccccc12 |  | > 10000 | > 10000 | > 10000 | 2400 | > 10000 | > 10000 | 100 | > 50 | > 10000 | > 50 | > 10000
10 | COc1ccc(C(=O)n2c(C3CCCC3)nc3ccccc32)cc1 | > 20 | 2200 | 500 | > 10000 | > 10000 | > 10000 | > 10000 | 76 | > 50 | > 10000 | > 50 | > 10000
11 | CC(C)Cc1sc2ccccc2c1C(=O)c1cccc2ccccc12 | 1.4 | 2000 | 500 | > 10000 | > 10000 | 1200 | 700 | 72 | > 50 | > 10000 | > 50 | > 10000
12 | CC(C)Cc1nc2ccccc2n1C(=O)c1cccc2ccccc12 | > 100 | 500 | 100 | > 10000 | 2170 | > 10000 | > 10000 | 94 | > 50 | > 10000 | > 50 | > 10000
13 | COc1ccc(C(=O)n2c(C(C)C)nc3ccccc32)cc1 | > 12.5 | 3200 | 800 | > 10000 | 190 | > 10000 | > 10000 | 630 | > 50 | > 10000 | > 50 | > 10000
14 | CCc1sc2ccccc2c1C(=O)c1cccc2ccccc12 | 7.28 | 2900 | 700 | > 10000 | > 10000 | 8400 | 5100 | 99 | > 50 | > 10000 | > 50 | > 10000
15 | Cc1c(C(=O)c2cccc3ccccc23)c2cccc3c2n1[C@H](CN1CCOCC1)CO3 [WIN-552122] |  |  |  | 980 | 920 |  |  | 7 |  | 310 |  | 3800
16 | CCc1sc2ccccc2c1C(=O)c1ccc(OC)cc1 | > 6.2 | 6600 | 1600 | > 10000 | > 10000 | > 10000 | > 10000 | 46 | > 50 | > 10000 | > 50 | > 10000
17 | COc1ccc(C(=O)n2c(CC(C)C)nc3ccccc32)cc1 |  | > 10000 | > 10000 | > 10000 | 3560 | > 10000 | > 10000 | 34 | > 50 | > 10000 | > 50 | > 10000
